Data: paper PMC7415440 (Drug Design, Development and Therapy, 2020)

Assays:
Multiple ascending dose = assay type: in vivo, human
Outline: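 Seven 1 h iv saline infusions every 12 h. Plasma sampled to 12 h after the first dose, predose at 60 and 72 h, then to 96 h; urine collected in 4–12 h intervals after the first and last doses. HPLC-MS/MS with deuterated internal standard; plasma range 10–30,000 ng/mL, urine 50–150,000 ng/mL. Noncompartmental analysis on actual sampling times; AUCτ by trapezoidal rule; CLR as Ae/AUClast.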

Single ascending dose = assay type: in vivo, human; conditions: for Tmax: max]
Outline: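 Single 0.5 h iv infusion in saline. Plasma sampled predose to 48 h, stored −70°C; urine collected in intervals to 24 h with volumes. Validated HPLC-MS/MS, deuterated internal standard, positive ESI MRM m/z 344.3→201.2. Plasma range 1–3000 or 10–30,000 ng/mL and urine 5–15,000 or 50–150,000 ng/mL, by dose group. Noncompartmental analysis on actual times; AUCinf = AUClast + Clast/λz; CLR = Ae/AUClast.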

[1] = rats, 4-week GLP toxicology study; cited from earlier work
[2] = system: regulatory T cells (Tregs) in peripheral blood mononuclear cells (PBMCs); conditions: PBMCs incubated for 24 h with high-dose JPI-289; cited from earlier work
stroke animal model = conditions: ref unpublished data on file, Jeil Pharma, Seoul, Korea; cited from earlier work
[3] = multiple iv 150 mg over 1 h every 12 h x7, n=6, mean (SD)
[4] = multiple iv 300 mg over 1 h every 12 h x7, n=6, mean (SD)
[5] = multiple iv 450 mg over 1 h every 12 h x7, n=6, mean (SD)
[6] = multiple iv, all doses 150-450 mg, Total n=18, mean (SD)
[7] = single iv 35 mg over 0.5 h, n=6, mean (SD)
[8] = single iv 75 mg over 0.5 h, n=6, mean (SD)
[9] = single iv 150 mg over 0.5 h, n=6, mean (SD)
[10] = single iv 300 mg over 0.5 h, n=6, mean (SD)
[11] = single iv 600 mg over 0.5 h, n=6, mean (SD)
[12] = single iv, all doses 35-600 mg, Total n=30, mean (SD)

CCOc1cc(CN2CCOCC2)cc2[nH]c(=O)c3c(c12)NCCC3.Cl.Cl.O.O [JPI-289]
AUCτ,1st dose (Multiple ascending dose; [3]): 4766.06 (878.28) ng·h/mL | AUCτ,ss (Multiple ascending dose; [3]): 7696.21 (1157.59) ng·h/mL | Ae,1st dose (Multiple ascending dose; [3]): 3.98 (1.21) mg | Ae,last dose (Multiple ascending dose; [3]): 5.48 (1.64) mg | CLR,1st dose (Multiple ascending dose; [3]): 0.84 (0.21) L/h | CLR,last dose (Multiple ascending dose; [3]): 0.73 (0.24) L/h | CLss (Multiple ascending dose; [3]): 19.91 (3.37) L/h | Cav,ss (Multiple ascending dose; [3]): 641.35 (96.47) ng/mL | Cmax,1st dose (Multiple ascending dose; [3]): 1728.17 (353.61) ng/mL | Cmax,ss (Multiple ascending dose; [3]): 2023.47 (460.41) ng/mL | Observed AI (accumulation index) (Multiple ascending dose; [3]): 1.64 (0.21) | Vd,ss (Multiple ascending dose; [3]): 112.20 (31.78) L | Vz (Multiple ascending dose; [3]): 85.65 (17.01) L | t1/2,eff (Multiple ascending dose; [3]): 1.88 (0.13) L | t1/2z (Multiple ascending dose; [3]): 2.44 h | AUCτ,1st dose (Multiple ascending dose; [4]): 14,809.79 (2793.29) ng·h/mL | AUCτ,ss (Multiple ascending dose; [4]): 22,608.80 (5198.68) ng·h/mL | Ae,1st dose (Multiple ascending dose; [4]): 11.74 (3.77) mg | Ae,last dose (Multiple ascending dose; [4]): 13.87 (5.36) mg | CLR,1st dose (Multiple ascending dose; [4]): 0.80 (0.25) L/h | CLR,last dose (Multiple ascending dose; [4]): 0.61 (0.14) L/h | CLss (Multiple ascending dose; [4]): 13.95 (3.63) L/h | Cav,ss (Multiple ascending dose; [4]): 1884.07 (433.23) ng/mL | Cmax,1st dose (Multiple ascending dose; [4]): 4747.25 (798.21) ng/mL | Cmax,ss (Multiple ascending dose; [4]): 5658.20 (804.71) ng/mL | Observed AI (accumulation index) (Multiple ascending dose; [4]): 1.52 (0.22) | Vd,ss (Multiple ascending dose; [4]): 74.92 (11.18) L | Vz (Multiple ascending dose; [4]): 67.95 (11.04) L | t1/2,eff (Multiple ascending dose; [4]): 2.46 (0.67) L | t1/2z (Multiple ascending dose; [4]): 2.74 h | AUCτ,1st dose (Multiple ascending dose; [5]): 28,278.07 (6412.76) ng·h/mL | AUCτ,ss (Multiple ascending dose; [5]): 50,840.74 (19,417.91) ng·h/mL | Ae,1st dose (Multiple ascending dose; [5]): 25.66 (5.03) mg | Ae,last dose (Multiple ascending dose; [5]): 40.71 (20.87) mg | CLR,1st dose (Multiple ascending dose; [5]): 0.92 (0.16) L/h | CLR,last dose (Multiple ascending dose; [5]): 0.77 (0.22) L/h | CLss (Multiple ascending dose; [5]): 9.78 (3.11) L/h | Cav,ss (Multiple ascending dose; [5]): 4236.73 (1618.16) ng/mL | Cmax,1st dose (Multiple ascending dose; [5]): 8070.98 (1320.10) ng/mL | Cmax,ss (Multiple ascending dose; [5]): 11,921.28 (1655.56) ng/mL | Observed AI (accumulation index) (Multiple ascending dose; [5]): 1.76 (0.28) | Vd,ss (Multiple ascending dose; [5]): 72.06 (8.72) L | Vz (Multiple ascending dose; [5]): 63.02 (8.23) L | t1/2,eff (Multiple ascending dose; [5]): 3.05 (0.97) L | t1/2z (Multiple ascending dose; [5]): 3.5 h | AUCτ,1st dose (Multiple ascending dose; [6]): 15,951.31 (10,623.66) ng·h/mL | AUCτ,ss (Multiple ascending dose; [6]): 27,048.58 (21,404.87) ng·h/mL | Ae,1st dose (Multiple ascending dose; [6]): 13.79 (9.86) mg | Ae,last dose (Multiple ascending dose; [6]): 20.02 (19.40) mg | CLR,1st dose (Multiple ascending dose; [6]): 0.85 (0.20) L/h | CLR,last dose (Multiple ascending dose; [6]): 0.70 (0.21) L/h | CLss (Multiple ascending dose; [6]): 14.54 (5.33) L/h | Cav,ss (Multiple ascending dose; [6]): 2254.05 (1783.74) ng/mL | Cmax,1st dose (Multiple ascending dose; [6]): 4848.80 (2800.32) ng/mL | Cmax,ss (Multiple ascending dose; [6]): 6534.32 (4330.54) ng/mL | Observed AI (accumulation index) (Multiple ascending dose; [6]): 1.64 (0.24) | Vd,ss (Multiple ascending dose; [6]): 86.39 (26.65) L | Vz (Multiple ascending dose; [6]): 72.21 (15.52) L | t1/2,eff (Multiple ascending dose; [6]): 2.46 (0.81) L | t1/2z (Multiple ascending dose; [6]): 2.89 h | AUCinf (Single ascending dose; [7]): 665.50 (149.62) ng·h/mL | AUCinf/dose (Single ascending dose; [7]): 19.01 (4.28) ng·h/mL/mg | AUClast (Single ascending dose; [7]): 658.82 (148.39) ng·h/mL | Ae (amount of unchanged drug in urine) (Single ascending dose; [7]): 0.56 (0.22) mg | CL (Single ascending dose; [7]): 54.88 (12.54) L/h | CLR (renal clearance) (Single ascending dose; [7]): 0.84 (0.28) L/h | Cmax (Single ascending dose; [7]): 422.72 (102.10) ng/mL | Cmax/dose (Single ascending dose; [7]): 12.08 (2.92) ng/mL/mg | Vd,ss (Single ascending dose; [7]): 101.33 (26.74) L | Vz (Single ascending dose; [7]): 160.73 (42.91) L | t1/2z (Single ascending dose; [7]): 2.18 (1.01) h | Tmax (Single ascending dose; single iv 35 mg over 0.5 h, n=6, median [min): 0.47 [0.33, 0.50] h | AUCinf (Single ascending dose; [8]): 1947.57 (366.92) ng·h/mL | AUCinf/dose (Single ascending dose; [8]): 25.97 (4.89) ng·h/mL/mg | AUClast (Single ascending dose; [8]): 1940.45 (367.40) ng·h/mL | Ae (amount of unchanged drug in urine) (Single ascending dose; [8]): 1.74 (0.71) mg | CL (Single ascending dose; [8]): 39.77 (8.07) L/h | CLR (renal clearance) (Single ascending dose; [8]): 0.88 (0.26) L/h | Cmax (Single ascending dose; [8]): 1197.77 (173.37) ng/mL | Cmax/dose (Single ascending dose; [8]): 15.97 (2.31) ng/mL/mg | Vd,ss (Single ascending dose; [8]): 91.18 (17.49) L | Vz (Single ascending dose; [8]): 183.32 (61.92) L | t1/2z (Single ascending dose; [8]): 3.21 (0.81) h | Tmax (Single ascending dose; single iv 75 mg over 0.5 h, n=6, median [min): 0.48 [0.33, 0.52] h | AUCinf (Single ascending dose; [9]): 6057.90 (1533.04) ng·h/mL | AUCinf/dose (Single ascending dose; [9]): 40.39 (10.22) ng·h/mL/mg | AUClast (Single ascending dose; [9]): 6029.78 (1520.32) ng·h/mL | Ae (amount of unchanged drug in urine) (Single ascending dose; [9]): 5.31 (1.49) mg | CL (Single ascending dose; [9]): 26.41 (8.03) L/h | CLR (renal clearance) (Single ascending dose; [9]): 0.89 (0.21) L/h | Cmax (Single ascending dose; [9]): 2481.05 (502.31) ng/mL | Cmax/dose (Single ascending dose; [9]): 16.54 (3.35) ng/mL/mg | Vd,ss (Single ascending dose; [9]): 85.17 (15.31) L | Vz (Single ascending dose; [9]): 118.12 (34.25) L | t1/2z (Single ascending dose; [9]): 3.12 (0.40) h | Tmax (Single ascending dose; single iv 150 mg over 0.5 h, n=6, median [min): 0.48 [0.43, 0.50] h | AUCinf (Single ascending dose; [10]): 10,061.82 (3690.15) ng·h/mL | AUCinf/dose (Single ascending dose; [10]): 33.54 (12.30) ng·h/mL/mg | AUClast (Single ascending dose; [10]): 9786.58 (3534.51) ng·h/mL | Ae (amount of unchanged drug in urine) (Single ascending dose; [10]): 8.37 (3.65) mg | CL (Single ascending dose; [10]): 34.28 (15.06) L/h | CLR (renal clearance) (Single ascending dose; [10]): 0.91 (0.45) L/h | Cmax (Single ascending dose; [10]): 4842.02 (1202.57) ng/mL | Cmax/dose (Single ascending dose; [10]): 16.14 (4.01) ng/mL/mg | Vd,ss (Single ascending dose; [10]): 92.52 (15.20) L | Vz (Single ascending dose; [10]): 124.50 (30.65) L | t1/2z (Single ascending dose; [10]): 2.73 (0.76) h | Tmax (Single ascending dose; single iv 300 mg over 0.5 h, n=6, median [min): 0.48 [0.17, 0.50] h | AUCinf (Single ascending dose; [11]): 32,228.35 (11,796.05) ng·h/mL | AUCinf/dose (Single ascending dose; [11]): 53.71 (19.66) ng·h/mL/mg | AUClast (Single ascending dose; [11]): 32,066.88 (11,725.80) ng·h/mL | Ae (amount of unchanged drug in urine) (Single ascending dose; [11]): 25.32 (6.50) mg | CL (Single ascending dose; [11]): 21.34 (9.69) L/h | CLR (renal clearance) (Single ascending dose; [11]): 0.84 (0.20) L/h | Cmax (Single ascending dose; [11]): 10,381.25 (2097.17) ng/mL | Cmax/dose (Single ascending dose; [11]): 17.30 (3.50) ng/mL/mg | Vd,ss (Single ascending dose; [11]): 73.01 (13.20) L | Vz (Single ascending dose; [11]): 81.46 (16.60) L | t1/2z (Single ascending dose; [11]): 2.88 (0.72) h | Tmax (Single ascending dose; single iv 600 mg over 0.5 h, n=6, median [min): 0.50 [0.48, 0.52] h | AUCinf (Single ascending dose; [12]): 10,192.23 (12,791.37) ng·h/mL | AUCinf/dose (Single ascending dose; [12]): 34.52 (16.32) ng·h/mL/mg | AUClast (Single ascending dose; [12]): 10,096.50 (12,719.54) ng·h/mL | Ae (amount of unchanged drug in urine) (Single ascending dose; [12]): 8.26 (9.65) mg | CL (Single ascending dose; [12]): 35.33 (15.66) L/h | CLR (renal clearance) (Single ascending dose; [12]): 0.87 (0.27) L/h | Cmax (Single ascending dose; [12]): 3864.96 (3789.52) ng/mL | Cmax/dose (Single ascending dose; [12]): 15.61 (3.55) ng/mL/mg | Vd,ss (Single ascending dose; [12]): 88.64 (19.42) L | Vz (Single ascending dose; [12]): 133.63 (51.80) L | t1/2z (Single ascending dose; [12]): 2.83 (0.80) h | Tmax (Single ascending dose; single iv, all doses 35-600 mg, Total n=30, median [min): 0.48 [0.17, 0.52] h | no observed adverse event level [1]: 40 mg/kg | proportions of regulatory T cells (Tregs) [2]: can be increased | time after stroke onset at which treatment showed efficacy (stroke animal model): more than 10 h
